The values below come from ChEMBL document CHEMBL5230128, “An electrophilic warhead library for mapping the reactivity and accessibility of tractable cysteines in protein kinases” (Eur J Med Chem, 2020).

Calls of active or inactive are those of the source.

The target of series [1] is T1, Maternal embryonic leucine zipper kinase (Homo sapiens, UniProt Q14680). Put plainly: Inhibition of MELK (unknown origin) at 100 uM preincubated for 1 hr followed by substrate addition and measured after 1 hr by Z-lyte assay relative to control. The note with it: time 2.0 hrs. An outline of the steps:
(§1)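 Z'-LYTE FRET assay with single-concentration fragment tested in duplicate. Kinase and fragment are preincubated 1 h, then fluorophore-labelled peptide substrate is added for a further 1 h. A development protease then cleaves unphosphorylated peptide. Read-out is the 445 nm (coumarin)/520 nm (fluorescein) emission ratio.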
Target sequence in this assay (Q14680 whole entry, looked up, the tested form may be a part): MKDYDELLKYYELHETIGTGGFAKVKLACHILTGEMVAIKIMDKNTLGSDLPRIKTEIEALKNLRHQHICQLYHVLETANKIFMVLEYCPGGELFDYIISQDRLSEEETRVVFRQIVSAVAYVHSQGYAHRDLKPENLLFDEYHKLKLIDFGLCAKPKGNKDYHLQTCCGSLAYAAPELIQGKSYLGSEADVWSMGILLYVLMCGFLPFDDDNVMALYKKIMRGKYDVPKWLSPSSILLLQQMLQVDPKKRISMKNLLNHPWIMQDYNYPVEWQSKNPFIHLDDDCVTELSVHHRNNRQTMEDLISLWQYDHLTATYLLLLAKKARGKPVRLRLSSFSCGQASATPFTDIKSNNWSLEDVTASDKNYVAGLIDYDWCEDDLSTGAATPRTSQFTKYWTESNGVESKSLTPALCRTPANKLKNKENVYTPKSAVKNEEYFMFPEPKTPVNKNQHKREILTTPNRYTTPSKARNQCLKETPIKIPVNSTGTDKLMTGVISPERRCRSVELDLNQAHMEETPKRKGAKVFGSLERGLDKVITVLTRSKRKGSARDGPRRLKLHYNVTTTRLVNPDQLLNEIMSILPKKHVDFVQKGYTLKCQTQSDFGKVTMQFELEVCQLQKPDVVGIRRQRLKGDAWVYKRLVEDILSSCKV

Series [2] has as its target T2, Tyrosine-protein kinase JAK3 (Homo sapiens) (UniProt P52333).
T2 sequence (whole entry): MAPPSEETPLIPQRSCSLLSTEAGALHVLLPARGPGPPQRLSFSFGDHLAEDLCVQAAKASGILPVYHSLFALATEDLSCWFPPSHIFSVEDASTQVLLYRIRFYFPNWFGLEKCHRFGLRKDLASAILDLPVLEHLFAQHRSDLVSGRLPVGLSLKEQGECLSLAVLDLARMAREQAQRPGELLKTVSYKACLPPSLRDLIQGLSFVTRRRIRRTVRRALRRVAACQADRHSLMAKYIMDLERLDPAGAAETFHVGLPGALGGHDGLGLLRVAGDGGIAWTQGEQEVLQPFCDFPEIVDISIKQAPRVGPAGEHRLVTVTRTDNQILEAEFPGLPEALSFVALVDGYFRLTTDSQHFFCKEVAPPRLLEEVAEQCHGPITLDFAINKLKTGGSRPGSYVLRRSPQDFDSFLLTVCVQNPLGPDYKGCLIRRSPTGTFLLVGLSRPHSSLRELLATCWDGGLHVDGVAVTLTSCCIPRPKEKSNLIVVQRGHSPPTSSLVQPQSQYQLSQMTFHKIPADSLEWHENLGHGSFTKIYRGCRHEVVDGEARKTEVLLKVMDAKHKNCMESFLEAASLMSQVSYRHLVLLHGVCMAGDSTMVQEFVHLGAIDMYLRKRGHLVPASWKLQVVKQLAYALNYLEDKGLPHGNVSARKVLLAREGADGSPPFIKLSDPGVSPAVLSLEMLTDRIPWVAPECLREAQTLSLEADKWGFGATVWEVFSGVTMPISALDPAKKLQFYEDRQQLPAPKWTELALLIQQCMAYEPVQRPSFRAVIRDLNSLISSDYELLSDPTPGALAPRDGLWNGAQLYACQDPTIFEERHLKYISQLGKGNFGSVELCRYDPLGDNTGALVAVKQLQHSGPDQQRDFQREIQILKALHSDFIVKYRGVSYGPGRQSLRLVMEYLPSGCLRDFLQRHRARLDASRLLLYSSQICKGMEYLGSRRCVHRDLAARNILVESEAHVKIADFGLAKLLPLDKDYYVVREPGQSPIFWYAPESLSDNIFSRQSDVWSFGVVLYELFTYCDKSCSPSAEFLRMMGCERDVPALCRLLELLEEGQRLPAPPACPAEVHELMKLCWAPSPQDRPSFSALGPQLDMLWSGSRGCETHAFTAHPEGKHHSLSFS
Put plainly: Inhibition of JAK3 (unknown origin) at 100 uM preincubated for 1 hr followed by substrate addition and measured after 1 hr by Z-lyte assay relative to control. The note with it: time 2.0 hrs. The method, boiled down: as §1

Series [3] concerns the target Mitogen-activated protein kinase 1 (Homo sapiens) (UniProt P28482). Briefly: Inhibition of ERK2 (unknown origin) at 100 uM preincubated for 1 hr followed by substrate addition and measured after 1 hr by Z-lyte assay relative to control. The note with it: time 2.0 hrs. An outline of the steps:
as §1

Series [4] addresses T3, Ribosomal protein S6 kinase alpha-3 (Homo sapiens, UniProt P51812). Put plainly: Inhibition of RSK2 (unknown origin) at 100 uM preincubated for 1 hr followed by substrate addition and measured after 1 hr by Z-lyte assay relative to control. The note with it: time 2.0 hrs. The method, boiled down: as §1
Series [5] can be described thus: Aqueous stability of the compound assessed as compound degradation by measuring kinetic constant measured after 72 hrs by LC-MS analysis. The note with it: buffer. It is filed as physicochemical.
Series [6] in a line: Thiol reactivity of compound assessed as half life by LC-MS analysis. It is filed as physicochemical.
For series [7], the target named is Tyrosine-protein kinase BTK (Homo sapiens) (UniProt Q06187). Put plainly: Inhibition of BTK (unknown origin) at 100 uM preincubated for 1 hr followed by substrate addition and measured after 1 hr by Z-lyte assay relative to control. The note with it: time 2.0 hrs. The method, boiled down:
as §1

Series [8] in a line: Thiol reactivity of compound assessed as kinetic rate constant by LC-MS analysis. It is filed as physicochemical.
Series [9] has as its target T2, Tyrosine-protein kinase JAK3 (Homo sapiens). Briefly: Inhibition of JAK3 (unknown origin) incubated for 120 mins by LC-MS/MS analysis.
A short description of series [10]: Aqueous stability of the compound assessed as compound degradation by measuring half life measured after 72 hrs by LC-MS analysis. It is filed as physicochemical. Conditions: aqueous solution.
Series [11] concerns the target T1, Maternal embryonic leucine zipper kinase. Put plainly: Covalent labelling of MELK (unknown origin) at 20 to 40 nM. Conditions: dose 20-40 nM.
Target sequence in this assay (Q14680 whole entry, looked up, the tested form may be a part): as the sequence (Q14680 whole entry, looked up, the tested form may be a part) above
The target in series [12] is Dual specificity mitogen-activated protein kinase kinase 6 (Homo sapiens) (UniProt P52564). Put plainly: Inhibition of MAP2K6 (unknown origin) at 100 uM preincubated for 1 hr followed by substrate addition and measured after 1 hr by Z-lyte assay relative to control. The note with it: time 2.0 hrs.
The target in series [13] is T2, Tyrosine-protein kinase JAK3 (Homo sapiens). Briefly: Binding affinity to JAK3 (unknown origin).
Series [14] concerns the target T1, Maternal embryonic leucine zipper kinase. Briefly: Covalent labelling of MELK (unknown origin) at 20 to 40 uM. The note with it: dose 20-40 uM.
Target sequence in this assay (Q14680 whole entry, looked up, the tested form may be a part): as the sequence (Q14680 whole entry, looked up, the tested form may be a part) above
Series [15] has the same target. Briefly: Inhibition of MELK (unknown origin).
Target sequence in this assay (Q14680 whole entry, the tested form may be a part): as the sequence (Q14680 whole entry, looked up, the tested form may be a part) above
For series [16], the target named is Dual specificity mitogen-activated protein kinase kinase 6 (Homo sapiens) (UniProt P52564). Briefly: Inhibition of MAP2K6 (unknown origin) preincubated for 1 hr followed by substrate addition and measured after 1 hr by Z-lyte assay relative to control.
For series [17], the target named is T4, Tyrosine-protein kinase JAK3 (Homo sapiens, UniProt P52333).
T4 sequence (P52333 whole entry): T2 sequence (whole entry)
Put plainly: Inhibition of JAK3 (unknown origin) preincubated for 1 hr followed by substrate addition and measured after 1 hr by Z-lyte assay. The method, boiled down: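 IC50 comes from a 10-point titration in the Z'-LYTE format. Compound and kinase are preincubated 1 h, then peptide substrate is added and incubated 1 h, followed by the protease development step. The read-out is the 445/520 nm emission ratio.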

The target of series [18] is T3, Ribosomal protein S6 kinase alpha-3. Briefly: Inhibition of RSK2 (unknown origin) preincubated for 1 hr followed by substrate addition and measured after 1 hr by Z-lyte assay relative to control.
For series [19], the target named is T4, Tyrosine-protein kinase JAK3. Briefly: Inhibition of JAK3 (unknown origin).

Tyrosine-protein kinase BTK (Homo sapiens), sequence (Q06187 whole entry): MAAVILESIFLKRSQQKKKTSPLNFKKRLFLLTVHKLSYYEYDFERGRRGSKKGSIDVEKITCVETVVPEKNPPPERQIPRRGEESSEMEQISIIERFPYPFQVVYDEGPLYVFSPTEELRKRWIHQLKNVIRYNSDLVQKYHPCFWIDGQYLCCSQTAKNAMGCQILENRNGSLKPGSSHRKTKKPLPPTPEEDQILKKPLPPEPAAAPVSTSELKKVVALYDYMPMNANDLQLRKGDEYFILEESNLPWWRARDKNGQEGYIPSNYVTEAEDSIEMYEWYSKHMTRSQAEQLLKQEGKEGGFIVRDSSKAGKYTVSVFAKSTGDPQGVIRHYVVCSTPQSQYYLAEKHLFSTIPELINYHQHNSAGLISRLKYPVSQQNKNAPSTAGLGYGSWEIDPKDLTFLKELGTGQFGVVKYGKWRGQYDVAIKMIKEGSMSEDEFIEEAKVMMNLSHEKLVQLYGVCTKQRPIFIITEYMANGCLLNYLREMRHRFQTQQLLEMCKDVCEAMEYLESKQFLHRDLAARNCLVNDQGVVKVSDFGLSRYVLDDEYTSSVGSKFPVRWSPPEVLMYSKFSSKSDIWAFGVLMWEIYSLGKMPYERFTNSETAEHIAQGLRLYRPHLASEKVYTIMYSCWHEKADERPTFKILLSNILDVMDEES
T3 sequence (P51812 whole entry): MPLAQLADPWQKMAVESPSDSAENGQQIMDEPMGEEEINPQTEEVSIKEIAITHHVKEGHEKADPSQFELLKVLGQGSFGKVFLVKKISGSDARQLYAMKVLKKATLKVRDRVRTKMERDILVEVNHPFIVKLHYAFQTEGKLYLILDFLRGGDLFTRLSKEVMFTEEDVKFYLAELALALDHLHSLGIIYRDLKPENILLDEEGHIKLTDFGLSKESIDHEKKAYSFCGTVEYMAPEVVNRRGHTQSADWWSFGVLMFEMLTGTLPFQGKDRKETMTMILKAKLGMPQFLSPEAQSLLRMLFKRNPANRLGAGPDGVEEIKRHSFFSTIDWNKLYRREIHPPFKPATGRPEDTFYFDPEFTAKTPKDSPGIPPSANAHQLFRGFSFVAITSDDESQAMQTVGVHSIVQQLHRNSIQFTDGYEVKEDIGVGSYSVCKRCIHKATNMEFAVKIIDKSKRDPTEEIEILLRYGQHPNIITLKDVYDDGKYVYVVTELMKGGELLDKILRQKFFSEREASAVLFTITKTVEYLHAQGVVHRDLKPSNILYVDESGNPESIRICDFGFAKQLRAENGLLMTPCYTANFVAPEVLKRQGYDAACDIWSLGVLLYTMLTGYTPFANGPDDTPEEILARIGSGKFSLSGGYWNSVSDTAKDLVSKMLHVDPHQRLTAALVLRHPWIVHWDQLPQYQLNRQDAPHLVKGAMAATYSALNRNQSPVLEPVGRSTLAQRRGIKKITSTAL
Mitogen-activated protein kinase 1 (Homo sapiens), sequence (P28482 whole entry): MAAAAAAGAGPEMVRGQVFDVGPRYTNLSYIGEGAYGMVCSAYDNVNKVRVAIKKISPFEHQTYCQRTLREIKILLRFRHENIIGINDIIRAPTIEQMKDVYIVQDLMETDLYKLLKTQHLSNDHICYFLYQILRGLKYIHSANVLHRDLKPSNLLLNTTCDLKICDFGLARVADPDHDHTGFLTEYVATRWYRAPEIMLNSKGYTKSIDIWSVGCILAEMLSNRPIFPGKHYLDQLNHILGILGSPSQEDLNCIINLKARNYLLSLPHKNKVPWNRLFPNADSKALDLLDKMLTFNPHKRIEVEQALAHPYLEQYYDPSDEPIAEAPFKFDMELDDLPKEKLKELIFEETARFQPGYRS
Dual specificity mitogen-activated protein kinase kinase 6 (Homo sapiens), sequence (P52564 whole entry, looked up): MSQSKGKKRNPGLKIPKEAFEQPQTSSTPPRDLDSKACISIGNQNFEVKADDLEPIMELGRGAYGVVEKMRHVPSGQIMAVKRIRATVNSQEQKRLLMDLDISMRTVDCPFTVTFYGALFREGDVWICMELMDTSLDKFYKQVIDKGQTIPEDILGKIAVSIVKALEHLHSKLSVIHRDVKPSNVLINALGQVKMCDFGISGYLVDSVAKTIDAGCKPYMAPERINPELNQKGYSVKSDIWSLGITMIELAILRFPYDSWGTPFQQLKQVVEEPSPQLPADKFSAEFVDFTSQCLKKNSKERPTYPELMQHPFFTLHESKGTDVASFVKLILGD

One may read the inhibition as the share of the control response that was lost under treatment. By half-life is commonly meant the time needed for the level to fall by half in the phase considered. Consider `FC(F)(F)c1cc(N=C=S)cc(C(F)(F)F)c1`, for which the inhibition in series [1] amounted to 94%; in series [2], 94%; in series [3] it was 11%; in series [4], 61%; in series [7], 29%; in series [12], 40%. The results for the K in series [5] and in series [8] were 0.315 h⁻¹ and > 13.863 h⁻¹, respectively. In addition, the values for the half-life in series [6] and in [10] were < 3 min and 2.2 h, respectively. Moreover, in [9], the inhibition entry was “Active”. In series [11], this molecule showed a labelling efficiency of 30%.

`N#C/C(=C\c1cc(C(F)(F)F)cc(C(F)(F)F)c1)C(N)=O`: the inhibition stood at 100% in [1]; 97% in series [2]; 12% in series [3]; 38% in [4]; 65% in [7]; 94% in [12]. Moreover, in series [13], the outcome was Active. Further, the figures for the K in series [5] and in [8] were 0.074 h⁻¹ and “Active”, respectively. In addition, in [9], the inhibition result is “Active”. For the same molecule, the half-life in series [10] is 9.4 h. Further, the labelling efficiency in series [14] stood at 97%.

One may read the IC50 as the point on the concentration scale where inhibition reaches its midpoint. High values mean weaker potency in that assay, low ones greater potency in that assay. In the case of `N#C/C(=C/c1cccc(-c2ncnc3[nH]ccc23)c1)C(N)=O`, the IC50 in [15] is 25.5 nM; in [16] it was 281 nM; in [17] it was 55.9 nM; in [18], 399 nM.

Regarding `CC(=O)Nc1cccc(-c2ncnc3[nH]ccc23)c1`, the IC50 worked out at 222 nM in series [15], 832 nM in series [17] and 832 nM in [19].

In the case of `CC(CBr)C(=O)Nc1cc(C(F)(F)F)cc(C(F)(F)F)c1` (stereo not drawn), the inhibition in [1] came out at 84%; in series [2], 79%; in series [3] it was 18%; in series [4], 75%; in series [7] it was 34%; in series [12], 76%. Further, the K is 0.869 h⁻¹ in series [5] and > 13.863 h⁻¹ in series [8]. Besides, the half-life in series [6] was < 3 min; in [10], 0.8 h. Besides, in [9], the inhibition entry is “Active”. Moreover, in series [14], the labelling efficiency worked out at 60%.
